How the values were obtained:
[1] = tested on: T-ALL cell lines other than SUP-T1; test: Cell cytotoxicity assay; format: cell-based; settings: Homo sapiens, SUP-T1, 48 h
In short: (§1)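 Human T-ALL lines grown in RPMI with 10% or 20% FBS at 37°C, 5% CO2. Plated 2×10^3–2×10^4 cells/well depending on doubling time, in quadruplicate. Test compound added from DMSO (≥1:1000 into medium) at varying concentrations; DMSO vehicle control. Exposure 48 h, then CCK-8 for 4 h at 37°C and A450 read. % survival derived; ≥3 independent experiments, mean ± SE.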

BCL-XL = BCL-XL (Homo sapiens, UniProt Q07817); test: BCL-XL degradation by western blot densitometry in SUP-T1 cells; format: cell-based; settings: read-out: DC50 (concentration that degraded 50% of BCL-XL protein), 24 hrs of DT2216, western blot densitometry
Sequence of BCL-XL (Q07817 whole entry): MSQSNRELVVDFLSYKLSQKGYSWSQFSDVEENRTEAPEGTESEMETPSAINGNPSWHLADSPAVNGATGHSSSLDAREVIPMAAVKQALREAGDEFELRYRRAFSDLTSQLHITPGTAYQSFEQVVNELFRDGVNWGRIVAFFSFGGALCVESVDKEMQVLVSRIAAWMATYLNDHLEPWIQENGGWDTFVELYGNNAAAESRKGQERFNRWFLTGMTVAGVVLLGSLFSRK

PEER T-ALL cells = test: Cell cytotoxicity assay; format: cell-based; settings: Homo sapiens, 48 h
In short: as §1

BCL-2 or MCL-1 = format: cell-based, Human
In short: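 T-ALL cells were lysed before and after test-compound exposure. Western blots of 10 µg lysate were probed for BCL-2 and MCL-1, with β-actin as loading control. Band intensities were measured by densitometry and normalized to β-actin. Each blot was done twice with distinct protein preparations.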

SUP-T1 T-ALL cells = test: Cell cytotoxicity assay; format: cell-based, Human
In short: as §1

[2] = intratumoral, T-ALL xenograft in immunodeficient mice ref 8; cited from earlier work

Cc1ncsc1-c1ccc([C@H](C)NC(=O)[C@@H]2C[C@@H](O)CN2C(=O)[C@@H](NC(=O)CCCCCC(=O)N2CCN(CC[C@H](CSc3ccccc3)Nc3ccc(S(=O)(=O)NC(=O)c4ccc(N5CCN(CC6=C(c7ccc(Cl)cc7)CCC(C)(C)C6)CC5)cc4)cc3S(=O)(=O)C(F)(F)F)CC2)C(C)(C)C)cc1 [DT2216]
IC50 [1]: < 800 nM
DC50 (BCL-XL): 131 nM
IC50 (PEER T-ALL cells): 305 nM
Induction of BCL-2 or MCL-1 expression by DT2216 (BCL-2 or MCL-1; any of the 13 T-ALL cell lines): not induced
Change in BCL-2 or MCL-1 protein levels after exposure to DT2216 (BCL-2 or MCL-1; resistant SUP-T1 cells): no change
IC50 (SUP-T1 T-ALL cells; 48 hrs): 1490 nM
IC50 (SUP-T1 T-ALL cells; Homo sapiens, SUP-T1, 48 h): > 800 nM
DT2216 level achieved within a T-ALL xenografted tumor in vivo [2]: 800 nM
